The target of data set [1] is Phosphatidylinositol 4-phosphate 3-kinase C2 domain-containing subunit alpha (Homo sapiens) (UniProt O00443). Description: Inhibition of recombinant human PI3KC2alpha (299 to end residues) at 10 uM using phosphatidylinositol as substrate measured after 40 mins by HTRF assay.
Data set [2] concerns the target Bromodomain-containing protein 3 (Homo sapiens) (UniProt Q15059). Kind of data set: Binding affinity to human partial length BRD3 bromodomain 2 (G306 to P416 residues) expressed in bacterial expression system at 1 uM by BROMOscan assay. The procedure, abridged: (§1)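 BROMOscan bromodomain cross-screen run by an outside service, compound at 1 µM against 32 recombinant bromodomains. Binding given as percent of control.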

In data set [3] the target is Myosin light chain kinase 2, skeletal/cardiac muscle (Homo sapiens) (UniProt Q9H1R3). Kind of data set: Inhibition of recombinant full-length human MYLK2 at 10 uM using KKLNRTLSFAEPG as substrate measured after 40 mins in presence of [gamma33P]ATP by scintillation counting method.
The subject of data set [4] is Hepatocyte growth factor receptor (Homo sapiens), P08581 [Y1230D]. Kind of data set: Inhibition of recombinant human MET A1209G/V1290L/Y1248D mutant (974 to end residues) at 10 uM using KKKGQEEEYVFIE as substrate measured after 40 mins in presence of [gamma33P]ATP by scintillation counting method.
Data set [5] deals with MAP/microtubule affinity-regulating kinase 4 (Homo sapiens) (UniProt Q96L34). Description: Inhibition of recombinant full-length human MARK4 at 10 uM using KKKVSRSGLYRSPSMPENLNRPR as substrate measured after 40 mins in presence of [gamma33P]ATP by scintillation counting method.
For data set [6], the target named is Eukaryotic translation initiation factor 2-alpha kinase 1 (Homo sapiens) (UniProt Q9BQI3). Kind of data set: Inhibition of recombinant human HRI (140 to end residues) at 10 uM using RSRSRSRSRSRSRSR as substrate measured after 120 mins in presence of [gamma33P]ATP by scintillation counting method.
Data set [7] deals with Serine/threonine-protein kinase Nek11 (Homo sapiens) (UniProt Q8NG66). Kind of data set: Inhibition of recombinant full-length human NEK11 at 10 uM using myelin basic protein as substrate measured after 40 mins in presence of [gamma33P]ATP by scintillation counting method.
Data set [8] addresses SWI/SNF-related matrix-associated actin-dependent regulator of chromatin subfamily A member 2 (Homo sapiens) (UniProt P51531). Description: Binding affinity to human partial length SMARCA2 (S1377 to Q1486 residues) expressed in bacterial expression system at 1 uM by BROMOscan assay. The gist of the method: as §1
Data set [9] has as its target Cyclin-dependent kinase-like 3 (Homo sapiens) (UniProt Q8IVW4). Description: Inhibition of recombinant human full-length CDKL3 (1 to 303 residues) at 10 uM using RRRFRPASPLRGP as substrate measured after 120 mins in presence of [gamma33P]ATP by scintillation counting method.
Data set [10] addresses Tyrosine-protein kinase Lck (Homo sapiens) (UniProt P06239). Description: Inhibition of recombinant full-length human Lck at 10 uM using KVEKIGEGTYGVV as substrate measured after 40 mins in presence of [gamma33P]ATP by scintillation counting method.
For data set [11], the target named is MAP kinase-activated protein kinase 3 (Homo sapiens) (UniProt Q16644). Kind of data set: Inhibition of recombinant human MAPKAPK3 (2 to end residues) at 10 uM using KKLNRTLSVA as substrate measured after 40 mins in presence of [gamma33P]ATP by scintillation counting method.
MAP kinase-activated protein kinase 3 (Homo sapiens), sequence (Q16644 whole entry, looked up, canonical isoform): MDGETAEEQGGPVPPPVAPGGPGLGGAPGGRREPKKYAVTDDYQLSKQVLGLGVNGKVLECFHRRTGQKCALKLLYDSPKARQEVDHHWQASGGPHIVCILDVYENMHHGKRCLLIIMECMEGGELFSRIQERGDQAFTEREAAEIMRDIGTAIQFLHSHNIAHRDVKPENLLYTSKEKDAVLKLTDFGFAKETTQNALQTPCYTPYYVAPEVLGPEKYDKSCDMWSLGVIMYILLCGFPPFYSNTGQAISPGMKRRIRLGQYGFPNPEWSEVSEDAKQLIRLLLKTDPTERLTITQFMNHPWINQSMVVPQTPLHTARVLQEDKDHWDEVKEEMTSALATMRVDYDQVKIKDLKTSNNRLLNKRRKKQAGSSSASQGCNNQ
Data set [12] addresses Casein kinase I isoform gamma-2 (Homo sapiens) (UniProt P78368). Kind of data set: Inhibition of recombinant human CK1gamma2 (18 to end residues) at 10 uM using KRRRALS(p)VASLPGL as substrate measured after 40 mins in presence of [gamma33P]ATP by scintillation counting method.
Data set [13] concerns the target Fibroblast growth factor receptor 3 (Homo sapiens) (UniProt P22607). Description: Inhibition of recombinant human FGFR3 (447 to 761 residues) at 10 uM using poly(Glu, Tyr) 4:1 as substrate measured after 40 mins in presence of [gamma33P]ATP by scintillation counting method.
Data set [14] has as its target Testis-specific serine/threonine-protein kinase 1 (Homo sapiens) (UniProt Q9BXA7). Kind of data set: Inhibition of recombinant full-length human TSSK1 at 10 uM using KKKVSRSGLYRSPSMPENLNRPR as substrate measured after 120 mins in presence of [gamma33P]ATP by scintillation counting method.
In data set [15] the target is BDNF/NT-3 growth factors receptor (Homo sapiens) (UniProt Q16620). Kind of data set: Inhibition of human TrkB (455 to end residues) using poly(Glu, Tyr) 4:1 as substrate measured after 40 mins in presence of [gamma33P]ATP by scintillation counting method.
BDNF/NT-3 growth factors receptor (Homo sapiens), sequence (Q16620 32-822 limits assumed): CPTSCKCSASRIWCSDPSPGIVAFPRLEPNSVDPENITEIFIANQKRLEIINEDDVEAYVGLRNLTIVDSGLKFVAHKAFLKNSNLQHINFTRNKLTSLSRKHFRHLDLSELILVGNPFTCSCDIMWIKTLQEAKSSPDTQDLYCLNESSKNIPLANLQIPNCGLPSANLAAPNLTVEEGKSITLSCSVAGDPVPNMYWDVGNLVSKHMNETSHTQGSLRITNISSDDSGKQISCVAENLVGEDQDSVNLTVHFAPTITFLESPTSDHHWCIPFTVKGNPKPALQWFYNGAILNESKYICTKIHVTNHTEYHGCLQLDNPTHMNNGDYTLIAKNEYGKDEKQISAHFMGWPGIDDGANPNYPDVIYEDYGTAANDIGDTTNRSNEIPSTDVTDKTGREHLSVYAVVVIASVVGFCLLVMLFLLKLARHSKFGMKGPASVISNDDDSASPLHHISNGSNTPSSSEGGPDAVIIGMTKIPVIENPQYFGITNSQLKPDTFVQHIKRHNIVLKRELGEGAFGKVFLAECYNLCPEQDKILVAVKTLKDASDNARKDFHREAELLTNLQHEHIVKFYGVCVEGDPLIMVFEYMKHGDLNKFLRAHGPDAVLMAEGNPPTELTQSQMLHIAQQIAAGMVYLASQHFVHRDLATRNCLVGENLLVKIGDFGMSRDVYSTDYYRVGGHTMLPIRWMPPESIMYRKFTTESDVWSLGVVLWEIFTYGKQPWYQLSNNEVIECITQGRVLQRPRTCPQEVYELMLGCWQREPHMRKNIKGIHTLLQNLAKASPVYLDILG
Data set [16] has as its target Transcription intermediary factor 1-alpha (Homo sapiens) (UniProt O15164). Description: Binding affinity to human N-terminal His-tagged TRIM24 assessed as change in melting temperature at 10 uM by SYPRO orange dye-based fluorescence assay. The procedure, abridged:
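Thermal shift with His-tagged human bromodomain at 2 μM final in 10 mM HEPES pH 7.5, 500 mM NaCl. Compound at 10 μM final with 0.1% DMSO; SYPRO Orange at 1:1000. Equilibrated 3 min at 25 °C, then heated from 25 to 95 °C at 1 °C/min. Melting temperature shift taken from fluorescence; at least duplicate.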

Data set [17] in a line: Aqueous solubility of the compound by HPLC analysis. Format: physicochemical. Particulars: buffer. The procedure, abridged: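 Measured by HPLC on a C18 reversed-phase column.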
The subject of data set [18] is Platelet-derived growth factor receptor alpha (Homo sapiens), P16234 [D842V]. Kind of data set: Inhibition of recombinant human PDGFRalpha D842V mutant (550 to end residues) at 10 uM using GGMEDIYFEFMGGKKK as substrate measured after 40 mins in presence of [gamma33P]ATP by scintillation counting method.
Data set [19] deals with Serine/threonine-protein kinase 35 (Homo sapiens) (UniProt Q8TDR2). Description: Inhibition of recombinant full length human CLIK1 at 10 uM using RSRSRSRSRSRSRSR as substrate measured after 40 mins in presence of [gamma33P]ATP by scintillation counting method.
Data set [20] deals with Serine/threonine-protein kinase pim-3 (Homo sapiens) (UniProt Q86V86). Kind of data set: Inhibition of recombinant human Pim3 (2 to end residues) at 10 uM using RSRHSSYPAGT as substrate measured after 40 mins in presence of [gamma33P]ATP by scintillation counting method.
In data set [21] the target is CDK2/Cyclin A2 (Homo sapiens) (UniProt P24941+P20248). Description: Inhibition of recombinant full-length human CDK2/cyclinA at 10 uM using histone H1 as substrate measured after 40 mins in presence of [gamma33P]ATP by scintillation counting method. Type of data set: protein-complex assay.
The target in data set [22] is Phosphatidylinositol 5-phosphate 4-kinase type-2 alpha (Homo sapiens) (UniProt P48426). Kind of data set: Inhibition of recombinant full-length human PIP4K2alpha at 10 uM using phosphatidylinositol 5-phosphate as substrate measured after 40 mins by HTRF assay. On the technique in general: In TR-FRET formats the signal depends on donor and acceptor labels being close together.
Phosphatidylinositol 5-phosphate 4-kinase type-2 alpha (Homo sapiens), sequence (P48426 whole entry): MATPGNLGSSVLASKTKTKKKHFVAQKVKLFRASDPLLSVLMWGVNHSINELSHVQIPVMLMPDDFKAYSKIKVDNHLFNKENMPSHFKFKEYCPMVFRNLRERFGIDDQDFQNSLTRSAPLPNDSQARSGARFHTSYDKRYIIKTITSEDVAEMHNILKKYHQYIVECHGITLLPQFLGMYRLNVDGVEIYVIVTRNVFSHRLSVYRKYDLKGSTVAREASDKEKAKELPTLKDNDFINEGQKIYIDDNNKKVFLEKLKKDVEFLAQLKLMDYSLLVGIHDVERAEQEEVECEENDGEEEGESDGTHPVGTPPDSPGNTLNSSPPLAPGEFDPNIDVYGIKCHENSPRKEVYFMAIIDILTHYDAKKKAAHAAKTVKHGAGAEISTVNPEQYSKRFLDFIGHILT

The text below walks through data of ChEMBL document CHEMBL4350961, “Discovery of Pyrrolo[3,2- d]pyrimidin-4-one Derivatives as a New Class of Potent and Cell-Active Inhibitors of P300/CBP-Associated Factor Bromodomain” (J Med Chem, 2019).

In general, ΔTm refers to the change in melting temperature against a reference sample. As usually defined, the solubility is the dissolved amount per volume that the medium holds. A high value points to a readily soluble substance.

In brackets after ≈: the same amount, converted by molar mass. Activity calls are given as the source filed them. The calls are words filed in the database; no cut-off is given here.

Platelet-derived growth factor receptor alpha (Homo sapiens), P16234 [D842V], sequence (P16234 whole entry D842V): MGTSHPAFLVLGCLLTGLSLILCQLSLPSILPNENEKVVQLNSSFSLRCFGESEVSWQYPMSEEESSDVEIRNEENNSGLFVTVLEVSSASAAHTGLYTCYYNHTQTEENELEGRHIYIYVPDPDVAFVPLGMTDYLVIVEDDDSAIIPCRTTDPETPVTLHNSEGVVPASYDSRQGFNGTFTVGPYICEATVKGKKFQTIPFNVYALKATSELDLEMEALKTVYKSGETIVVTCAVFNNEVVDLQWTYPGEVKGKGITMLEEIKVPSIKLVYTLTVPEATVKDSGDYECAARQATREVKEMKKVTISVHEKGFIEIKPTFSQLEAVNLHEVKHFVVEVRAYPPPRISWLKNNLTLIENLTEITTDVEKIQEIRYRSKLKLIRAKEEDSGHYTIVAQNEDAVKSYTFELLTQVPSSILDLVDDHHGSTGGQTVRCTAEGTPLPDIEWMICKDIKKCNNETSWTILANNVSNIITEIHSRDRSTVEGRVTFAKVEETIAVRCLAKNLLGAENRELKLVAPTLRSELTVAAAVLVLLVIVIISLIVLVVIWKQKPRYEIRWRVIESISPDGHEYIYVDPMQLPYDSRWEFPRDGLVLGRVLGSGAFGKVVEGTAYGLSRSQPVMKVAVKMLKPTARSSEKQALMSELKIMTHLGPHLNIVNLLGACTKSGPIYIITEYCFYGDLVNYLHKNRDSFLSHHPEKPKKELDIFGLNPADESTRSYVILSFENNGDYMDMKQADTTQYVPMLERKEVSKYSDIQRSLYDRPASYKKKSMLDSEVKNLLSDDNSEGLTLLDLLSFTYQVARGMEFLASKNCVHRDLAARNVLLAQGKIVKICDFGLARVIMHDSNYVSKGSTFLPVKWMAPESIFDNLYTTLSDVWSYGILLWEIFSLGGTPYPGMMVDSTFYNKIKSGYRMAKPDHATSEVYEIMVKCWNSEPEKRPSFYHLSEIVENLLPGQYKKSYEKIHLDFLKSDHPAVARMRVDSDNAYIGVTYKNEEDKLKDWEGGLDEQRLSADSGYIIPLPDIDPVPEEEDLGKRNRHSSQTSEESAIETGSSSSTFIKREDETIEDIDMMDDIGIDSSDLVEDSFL
SWI/SNF-related matrix-associated actin-dependent regulator of chromatin subfamily A member 2 (Homo sapiens), sequence (P51531 whole entry, the tested form may be a part): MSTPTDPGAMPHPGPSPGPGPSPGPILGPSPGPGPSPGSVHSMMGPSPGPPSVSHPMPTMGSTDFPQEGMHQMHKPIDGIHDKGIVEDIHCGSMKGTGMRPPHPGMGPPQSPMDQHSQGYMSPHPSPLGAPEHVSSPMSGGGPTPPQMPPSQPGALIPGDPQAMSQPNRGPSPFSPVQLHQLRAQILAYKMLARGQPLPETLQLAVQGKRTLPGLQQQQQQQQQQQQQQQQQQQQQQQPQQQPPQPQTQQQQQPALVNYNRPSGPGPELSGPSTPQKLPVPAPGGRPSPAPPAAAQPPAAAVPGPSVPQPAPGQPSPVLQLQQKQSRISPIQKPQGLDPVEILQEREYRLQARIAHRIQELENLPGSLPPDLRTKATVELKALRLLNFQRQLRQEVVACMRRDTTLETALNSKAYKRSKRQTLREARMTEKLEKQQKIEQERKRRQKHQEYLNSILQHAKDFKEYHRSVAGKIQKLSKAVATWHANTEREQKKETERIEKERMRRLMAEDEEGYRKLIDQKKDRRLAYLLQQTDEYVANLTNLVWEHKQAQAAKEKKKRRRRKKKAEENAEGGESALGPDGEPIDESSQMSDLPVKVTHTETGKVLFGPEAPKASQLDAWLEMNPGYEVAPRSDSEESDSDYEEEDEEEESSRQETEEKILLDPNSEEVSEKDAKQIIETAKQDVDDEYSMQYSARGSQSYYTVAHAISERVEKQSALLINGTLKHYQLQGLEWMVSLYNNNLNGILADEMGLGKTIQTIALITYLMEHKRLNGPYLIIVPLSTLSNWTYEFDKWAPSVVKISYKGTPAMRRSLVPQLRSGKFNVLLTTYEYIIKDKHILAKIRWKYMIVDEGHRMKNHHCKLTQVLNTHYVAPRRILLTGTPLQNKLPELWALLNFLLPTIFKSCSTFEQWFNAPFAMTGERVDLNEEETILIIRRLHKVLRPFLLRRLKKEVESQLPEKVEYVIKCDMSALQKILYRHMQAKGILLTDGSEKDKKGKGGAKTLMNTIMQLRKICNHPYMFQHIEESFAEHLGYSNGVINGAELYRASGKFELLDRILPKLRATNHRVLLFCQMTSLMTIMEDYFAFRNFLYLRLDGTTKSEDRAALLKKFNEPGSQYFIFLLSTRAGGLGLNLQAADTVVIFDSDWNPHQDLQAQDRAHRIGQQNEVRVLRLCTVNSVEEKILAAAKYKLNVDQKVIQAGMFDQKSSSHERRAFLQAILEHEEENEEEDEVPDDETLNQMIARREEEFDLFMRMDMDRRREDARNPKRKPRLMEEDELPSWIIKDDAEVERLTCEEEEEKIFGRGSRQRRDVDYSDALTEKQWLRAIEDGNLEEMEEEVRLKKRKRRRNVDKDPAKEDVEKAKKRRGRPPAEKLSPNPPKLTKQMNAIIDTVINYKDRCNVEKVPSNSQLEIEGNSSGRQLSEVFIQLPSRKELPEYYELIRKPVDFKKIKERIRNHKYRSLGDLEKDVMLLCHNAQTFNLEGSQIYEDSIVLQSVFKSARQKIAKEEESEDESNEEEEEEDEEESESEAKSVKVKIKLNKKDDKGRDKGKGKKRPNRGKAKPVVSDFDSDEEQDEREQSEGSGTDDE
Testis-specific serine/threonine-protein kinase 1 (Homo sapiens), sequence (Q9BXA7 whole entry): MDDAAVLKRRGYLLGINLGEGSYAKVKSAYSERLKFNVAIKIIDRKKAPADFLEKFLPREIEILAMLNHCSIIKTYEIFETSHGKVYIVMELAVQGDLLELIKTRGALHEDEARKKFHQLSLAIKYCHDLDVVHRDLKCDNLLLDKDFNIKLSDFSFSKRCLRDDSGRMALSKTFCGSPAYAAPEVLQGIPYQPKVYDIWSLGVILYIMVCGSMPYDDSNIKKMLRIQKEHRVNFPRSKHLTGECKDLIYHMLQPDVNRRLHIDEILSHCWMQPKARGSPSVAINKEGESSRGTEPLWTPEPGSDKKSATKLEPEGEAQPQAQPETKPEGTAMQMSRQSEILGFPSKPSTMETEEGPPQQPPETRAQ
Casein kinase I isoform gamma-2 (Homo sapiens), sequence (P78368 whole entry, looked up, the tested form may be a part, canonical isoform): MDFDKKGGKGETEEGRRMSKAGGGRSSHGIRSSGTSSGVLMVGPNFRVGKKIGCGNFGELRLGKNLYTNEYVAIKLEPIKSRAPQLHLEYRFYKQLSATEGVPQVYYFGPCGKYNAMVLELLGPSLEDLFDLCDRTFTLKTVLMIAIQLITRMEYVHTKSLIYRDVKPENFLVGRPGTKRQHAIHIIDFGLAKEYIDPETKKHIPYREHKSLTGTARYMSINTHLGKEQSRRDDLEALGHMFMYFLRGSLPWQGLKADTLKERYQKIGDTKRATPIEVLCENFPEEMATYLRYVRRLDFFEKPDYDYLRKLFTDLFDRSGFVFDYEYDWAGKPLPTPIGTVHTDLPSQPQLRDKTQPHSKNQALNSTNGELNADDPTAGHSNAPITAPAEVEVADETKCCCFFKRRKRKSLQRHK

Regarding `CN1C[C@H](Nc2nc3cc[nH]c3c(=O)n2C)C[C@H](c2ccc3c(c2)OCCO3)C1`, the inhibition result in data set [1], in data set [3], in data set [4], in data set [5], in data set [6] and in [7] was “inactive” throughout. Besides, the inhibition entry in data set [9], in [10], in data set [11], in data set [12], in [13] and in data set [14] was “inactive” throughout. Moreover, the inhibition result in [15], in data set [18], in data set [19], in data set [20], in data set [21] and in data set [22] was “inactive” each time. Further, the outcome in [2] and in data set [8] was inactive. In addition, the thermal shift (ΔTm) in data set [16] is -0.3 °C. Moreover, the solubility in [17] came out at 480 µM (≈ 190 µg/mL).
